According to ChEMBL document CHEMBL1142155, “Human beta-defensins kill Candida albicans in an energy-dependent and salt-sensitive manner without causing membrane disruption” (2007):
Active and inactive are the calls of the source. The calls are words filed in the database; no cut-off is given here.

How the values were obtained:
Nakaseomyces glabratus [1] = assay: Fungicidal activity against Candida glabrata 932474 at 0.8 uM; type: functional
Candida albicans [2] = assay: Cell death in Candida albicans CAF4-2 at <= 0.6 uM in the presence of 1 mM NaN3 relative to control; type: functional
Candida albicans [3] = assay: Antimicrobial activity against Candida albicans at 1.0 uM in presence of 50 mM NaPB; type: functional
Procedure, shortened: (§1)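 YNB-grown yeast washed twice and resuspended at 10⁶ cells/ml in 10, 20, 50 or 100 mM sodium phosphate buffer, pH 7.4; peptide 0.2 to 1.0 μM for 1 h at 30°C. Diluted aliquots of 500 cells plated on YNB agar, 48 h at room temperature. Loss of viability = [1 − (treated colonies/buffer-only colonies)] × 100; at least three independent experiments.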

Candida albicans [4] = assay: Antimicrobial activity against Candida albicans at 1.0 uM in presence of 20 mM NaPB; type: functional; procedure, shortened: as §1
Candida albicans [5] = assay: Antimicrobial activity against Candida albicans at 1.0 uM in presence of 10 mM NaPB; type: functional; procedure, shortened: as §1
Nakaseomyces glabratus [6] = assay: Fungicidal activity against Candida glabrata 931010 at 0.8 uM; type: functional
Candida albicans [7] = assay: Cell death in Candida albicans CAF4-2 at >= 0.8 uM in presence of 1 mM NaN3 relative to control
Candida albicans [8] = assay: Fungicidal activity against Candida albicans CAF4-2 at 0.8 uM; type: functional
Candida albicans [9] = assay: Induction of ATP efflux in Candida albicans CAF4-2 at 11.6 uM; type: functional, organism-based
Procedure, shortened: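 C. albicans CAF4-2 (10⁴ cells) mixed with peptide (Hst 5 31 μM, hBD-2 11.6 μM, hBD-3 1 μM), some cells pretreated 2 h with 1 mM NaN₃; extracellular ATP read by luminometry at 0, 5, 15, 30, 45 and 60 min; quantified against per-experiment ATP standard curves as pmol ATP per 10⁴ cells.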

Candida albicans [10] = assay: Induction of membrane permeabilization in Candida albicans assessed as calcein release at 11.6 uM after 90 min; type: functional
Procedure, shortened: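 Early-stationary C. albicans loaded with 5 μM (final) calcein-AM, 2 h room temperature, washed four times; 10⁶ cells with peptide, fluorescence (ex 485/em 530 nm) read every 5 min for 90 min; 100% from boiled cells (10 min), background from untreated cells; % release = (I_r − I_bkg)/(I_int − I_bkg) × 100; three independent experiments, mean ± SD.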

Candida albicans [11] = assay: Fungicidal activity against Candida albicans CAF4-2 at 11.6 uM; type: functional
Procedure, shortened: (§2)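 C. albicans CAF4-2 and C. glabrata 931010 or 932474 at 10⁶/ml in 10 mM sodium phosphate pH 7.4, exposed to one peptide concentration (Hst 5 31 μM, hBD-2 11.6 μM, hBD-3 0.8 μM); 500-cell aliquots plated on YNB agar for 48 h at room temperature; loss of viability versus buffer-only control; triplicate.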

Candida albicans [12] = assay: Survival of Candida albicans at 11.6 uM in presence of 5 mM CaCl2; type: functional
Procedure, shortened: (§3)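 Cells at 10⁶/ml in 10 mM sodium phosphate pH 7.4 supplemented with 0.5, 1, 5 or 25 mM CaCl₂, MgCl₂, NaCl or KCl; hBD-2 11.6 μM for 1 h at 30°C; colonies counted on YNB agar after 48 h at room temperature; survival relative to buffer-only cells; at least three independent experiments, mean ± SD.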

Candida albicans [13] = assay: Survival of Candida albicans at 11.6 uM in presence of 0.5 mM KCl; type: functional; procedure, shortened: as §3
Candida albicans [14] = assay: Antimicrobial activity against Candida albicans at 11.6 uM in presence of 10 mM NaPB; type: functional
Procedure, shortened: (§4)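 YNB-grown C. albicans (CAF4-2) washed and resuspended at 10⁶ cells/ml in 10, 20, 50 or 100 mM sodium phosphate buffer pH 7.4; peptide 2.9 to 11.6 μM, 1 h at 30°C; 500-cell aliquots plated on YNB agar, 48 h room temperature; loss of viability = [1 − (treated/buffer-only colonies)] × 100; at least three independent experiments, mean ± SD.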

Candida albicans [15] = assay: Survival of Candida albicans at 11.6 uM in presence of 5 mM MgCl2; type: functional; procedure, shortened: as §3
Nakaseomyces glabratus [16] = assay: Fungicidal activity against Candida glabrata 931010 at 11.6 uM; type: functional; procedure, shortened: as §2
Candida albicans [17] = assay: Survival of Candida albicans at 11.6 uM in presence of 0.5 mM CaCl2; type: functional; procedure, shortened: as §3
Candida albicans [18] = assay: Antimicrobial activity against Candida albicans at 11.6 uM in presence of 50 mM NaPB; type: functional; procedure, shortened: as §4
Candida albicans [19] = assay: Survival of Candida albicans at 11.6 uM in presence of 0.5 mM MgCl2; type: functional; procedure, shortened: as §3
Nakaseomyces glabratus [20] = assay: Fungicidal activity against Candida glabrata 932474 at 11.6 uM; type: functional; procedure, shortened: as §2
Candida albicans [21] = assay: Survival of Candida albicans at 11.6 uM in presence of 0.5 mM NaCl; type: functional; procedure, shortened: as §3
Candida albicans [22] = assay: Cell death in Candida albicans CAF4-2 in presence of 1 mM NaN3 relative to control; type: functional
Candida albicans [23] = assay: Antimicrobial activity against Candida albicans at 11.6 uM in presence of 100 mM NaPB; type: functional; procedure, shortened: as §4
Candida albicans [24] = assay: Antimicrobial activity against Candida albicans at 11.6 uM in presence of 20 mM NaPB; type: functional; procedure, shortened: as §4
Nakaseomyces glabratus [25] = assay: Fungicidal activity against Candida glabrata 931010 at 31 uM; type: functional
Candida albicans [26] = assay: Fungicidal activity against Candida albicans CAF4-2 at 31 uM; type: functional
Candida albicans [27] = assay: Induction of ATP efflux in Candida albicans CAF4-2 at 31 uM; type: functional, organism-based
Procedure, shortened: (§5)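 10⁴ C. albicans cells given 31 μM Hst 5 or 1 μM hBD-3, with or without 2 h pretreatment in 1 mM NaN₃. Extracellular ATP read by luminometry at 0, 5, 15, 30, 45 and 60 min. Values come from per-experiment ATP standard curves, as pmol ATP per 10⁴ cells.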

Nakaseomyces glabratus [28] = assay: Fungicidal activity against Candida glabrata 932474 at 31 uM; type: functional
Candida albicans [29] = assay: Induction of membrane permeabilization in Candida albicans assessed as calcein release at 32 uM after 90 min; type: functional
Procedure, shortened: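 Early-stationary yeast washed in 10 mM NaPB, loaded at 10⁷/ml with 5 μM (final) calcein-AM for 2 h at room temperature, then washed four times; 10⁶ cells given 0.8 μM hBD-3 or 32 μM Hst 5. Fluorescence (ex 485/em 530 nm) read every 5 min for 90 min. Percent release = (I_r − I_bkg)/(I_int − I_bkg) × 100, where I_int comes from boiling 10 min. Mean ± SD of three experiments.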

Candida albicans [30] = assay: Induction of ATP efflux in Candida albicans CAF4-2 at 31 uM in presence of 1 mM sodium azide; type: functional, organism-based; procedure, shortened: as §5

## CC[C@H](C)[C@H](NC(=O)CN)C(=O)N[C@H](C(=O)N[C@@H](CC(N)=O)C(=O)N[C@H](C(=O)N[C@@H](CC(C)C)C(=O)N[C@@H](CCC(N)=O)C(=O)N[C@@H](CCCCN)C(=O)N[C@@H](Cc1ccc(O)cc1)C(=O)N[C@@H](Cc1ccc(O)cc1)C(=O)N[C@@H](CS)C(=O)N[C@@H](CCCNC(=N)N)C(=O)N[C@H](C(=O)N[C@@H](CCCNC(=N)N)C(=O)NCC(=O)NCC(=O)N[C@@H](CCCNC(=N)N)C(=O)N[C@@H](CS)C(=O)N[C@@H](C)C(=O)N[C@H](C(=O)N[C@@H](CC(C)C)C(=O)N[C@@H](CO)C(=O)N[C@@H](CS)C(=O)N[C@@H](CC(C)C)C(=O)N1CCC[C@H]1C(=O)N[C@@H](CCCCN)C(=O)N[C@@H](CCC(=O)O)C(=O)N[C@@H](CCC(=O)O)C(=O)N[C@@H](CCC(N)=O)C(=O)N[C@H](C(=O)NCC(=O)N[C@@H](CCCCN)C(=O)N[C@@H](CS)C(=O)N[C@@H](CO)C(=O)N[C@H](C(=O)N[C@@H](CCCNC(=N)N)C(=O)NCC(=O)N[C@@H](CCCNC(=N)N)C(=O)N[C@@H](CCCCN)C(=O)N[C@@H](CS)C(=O)N[C@@H](CS)C(=O)N[C@@H](CCCNC(=N)N)C(=O)N[C@@H](CCCNC(=N)N)C(=O)N[C@@H](CCCCN)C(=O)N[C@@H](CCCCN)C(=O)O)[C@@H](C)O)[C@@H](C)CC)C(C)C)C(C)C)[C@@H](C)O)[C@@H](C)CC
Nakaseomyces glabratus [1]
  Activity: 53.2%
Candida albicans [2]
  Activity: <10%
Candida albicans [3]
  Activity: 18%
Candida albicans [4]
  Activity: 63%
Candida albicans [5]
  Activity: 98.2%
Nakaseomyces glabratus [6]
  Activity: 11.5%
Candida albicans [7]
  Activity: 36%
Candida albicans [8]
  Activity: 98.2%

## CC[C@H](C)[C@H](NC(=O)CN)C(=O)NCC(=O)N[C@@H](CC(=O)O)C(=O)N1CCC[C@H]1C(=O)N[C@H](C(=O)N[C@H](C(=O)N[C@@H](CS)C(=O)N[C@@H](CC(C)C)C(=O)N[C@@H](CCCCN)C(=O)N[C@@H](CO)C(=O)NCC(=O)N[C@@H](C)C(=O)N[C@H](C(=O)N[C@@H](CS)C(=O)N[C@@H](Cc1cnc[nH]1)C(=O)N1CCC[C@H]1C(=O)N[C@H](C(=O)N[C@@H](Cc1ccccc1)C(=O)N[C@@H](CS)C(=O)N1CCC[C@H]1C(=O)N[C@@H](CCCNC(=N)N)C(=O)N[C@@H](CCCNC(=N)N)C(=O)N[C@@H](Cc1ccc(O)cc1)C(=O)N[C@@H](CCCCN)C(=O)N[C@@H](CCC(N)=O)C(=O)N[C@H](C(=O)NCC(=O)N[C@H](C(=O)N[C@@H](CS)C(=O)NCC(=O)N[C@@H](CC(C)C)C(=O)N1CCC[C@H]1C(=O)NCC(=O)N[C@H](C(=O)N[C@@H](CCCCN)C(=O)N[C@@H](CS)C(=O)N[C@@H](CS)C(=O)N[C@@H](CCCCN)C(=O)N[C@@H](CCCCN)C(=O)N1CCC[C@H]1C(=O)O)[C@H](C)O)[C@H](C)O)[C@@H](C)CC)C(C)C)[C@@H](C)CC)[C@H](C)O)C(C)C
Candida albicans [9]
  Activity: Active
Candida albicans [10]
  Activity: 10.3%

## CC[C@H](C)[C@H](NC(=O)CN)C(=O)NCC(=O)N[C@@H](CC(=O)O)C(=O)N1CCC[C@H]1C(=O)N[C@H](C(=O)N[C@H](C(=O)N[C@@H](CS)C(=O)N[C@@H](CC(C)C)C(=O)N[C@@H](CCCCN)C(=O)N[C@@H](CO)C(=O)NCC(=O)N[C@@H](C)C(=O)N[C@H](C(=O)N[C@@H](CS)C(=O)N[C@@H](Cc1cnc[nH]1)C(=O)N1CCC[C@H]1C(=O)N[C@H](C(=O)N[C@@H](Cc1ccccc1)C(=O)N[C@@H](CS)C(=O)N1CCC[C@H]1C(=O)N[C@@H](CCCNC(=N)N)C(=O)N[C@@H](CCCNC(=N)N)C(=O)N[C@@H](Cc1ccc(O)cc1)C(=O)N[C@@H](CCCCN)C(=O)N[C@@H](CCC(N)=O)C(=O)N[C@H](C(=O)NCC(=O)N[C@H](C(=O)N[C@@H](CS)C(=O)NCC(=O)N[C@@H](CC(C)C)C(=O)N1CCC[C@H]1C(=O)NCC(=O)N[C@H](C(=O)N[C@@H](CCCCN)C(=O)N[C@@H](CS)C(=O)N[C@@H](CS)C(=O)N[C@@H](CCCCN)C(=O)N[C@@H](CCCCN)C(=O)N1CCC[C@H]1C(=O)O)[C@@H](C)O)[C@@H](C)O)[C@@H](C)CC)C(C)C)[C@@H](C)CC)[C@@H](C)O)C(C)C
Candida albicans [11]
  Activity: 95%
Candida albicans [12]
  Activity: 86%
Candida albicans [13]
  Activity: 18%
Candida albicans [14]
  Activity: 95%
Candida albicans [15]
  Activity: 97.6%
Nakaseomyces glabratus [16]
  Activity: 20.2%
Candida albicans [17]
  Activity: 69%
Candida albicans [18]
  Activity: 29%
Candida albicans [19]
  Activity: 58.4%
Nakaseomyces glabratus [20]
  Activity: 89.6%
Candida albicans [21]
  Activity: 24%
Candida albicans [22]
  Activity: 15%
Candida albicans [23]
  Activity: 24%
Candida albicans [24]
  Activity: 54%

## C[C@H](NC(=O)[C@H](Cc1cnc[nH]1)NC(=O)[C@H](CO)NC(=O)[C@@H](N)CC(=O)O)C(=O)N[C@@H](CCCCN)C(=O)N[C@@H](CCCNC(=N)N)C(=O)N[C@@H](Cc1cnc[nH]1)C(=O)N[C@@H](Cc1cnc[nH]1)C(=O)NCC(=O)N[C@@H](Cc1ccc(O)cc1)C(=O)N[C@@H](CCCCN)C(=O)N[C@@H](CCCNC(=N)N)C(=O)N[C@@H](CCCCN)C(=O)N[C@@H](Cc1ccccc1)C(=O)N[C@@H](Cc1cnc[nH]1)C(=O)N[C@@H](CCC(=O)O)C(=O)N[C@@H](CCCCN)C(=O)N[C@@H](Cc1cnc[nH]1)C(=O)N[C@@H](Cc1cnc[nH]1)C(=O)N[C@@H](CO)C(=O)N[C@@H](Cc1cnc[nH]1)C(=O)N[C@@H](CCCNC(=N)N)C(=O)NCC(=O)N[C@@H](Cc1ccc(O)cc1)C(=O)O [HISTATIN 5]
Nakaseomyces glabratus [25]
  Activity: 12.2%
Candida albicans [26]
  Activity: 97.5%
Candida albicans [27]
  Activity: Active
Nakaseomyces glabratus [28]
  Activity: 29.4%
Candida albicans [29]
  Activity: 11%
Candida albicans [30]
  Activity: inactive
